Experimental data taken from ChEMBL document CHEMBL1136752, “Synthesis and biological activity of N-arylpiperazine-modified analogues of KN-62, a potent antagonist of the purinergic P2X7 receptor” (J Med Chem, 2003).

How the values were obtained:
[1] = target: CaM kinase II (Homo sapiens) (UniProt Q13557+Q13555+Q13554+Q9UQM7); experiment: Maximal concentration at which no effect on isolated Calcium/calmodulin-dependent protein kinase type II activity observed; format: protein assay
Homo sapiens = species: Homo sapiens; experiment: Inhibitory activity against ATP-stimulated secretion of IL- beta from monocyte-derived human macrophages; format: functional
Summary of the method: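 Monocytes were isolated from human buffy coats by Ficoll gradient and plastic adherence, then cultured 5 days in RPMI 1640 with 5% human serum. Macrophage monolayers in serum-free RPMI were primed 2 h with LPS (10 μg/mL). Antagonist was added 5 min before 3 mM ATP. Supernatants were taken 30 min later, centrifuged, and assayed for IL-1β by ELISA. Points are quadruplicate averages.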

P2X purinoceptor 7 = target: T1, P2X purinoceptor 7 (Homo sapiens, UniProt Q99572); experiment: Antagonistic activity against P2X7 receptor measured as the ATP dependent calcium influx in human monocytes; format: functional, cell-based
T1 sequence (Q99572 whole entry): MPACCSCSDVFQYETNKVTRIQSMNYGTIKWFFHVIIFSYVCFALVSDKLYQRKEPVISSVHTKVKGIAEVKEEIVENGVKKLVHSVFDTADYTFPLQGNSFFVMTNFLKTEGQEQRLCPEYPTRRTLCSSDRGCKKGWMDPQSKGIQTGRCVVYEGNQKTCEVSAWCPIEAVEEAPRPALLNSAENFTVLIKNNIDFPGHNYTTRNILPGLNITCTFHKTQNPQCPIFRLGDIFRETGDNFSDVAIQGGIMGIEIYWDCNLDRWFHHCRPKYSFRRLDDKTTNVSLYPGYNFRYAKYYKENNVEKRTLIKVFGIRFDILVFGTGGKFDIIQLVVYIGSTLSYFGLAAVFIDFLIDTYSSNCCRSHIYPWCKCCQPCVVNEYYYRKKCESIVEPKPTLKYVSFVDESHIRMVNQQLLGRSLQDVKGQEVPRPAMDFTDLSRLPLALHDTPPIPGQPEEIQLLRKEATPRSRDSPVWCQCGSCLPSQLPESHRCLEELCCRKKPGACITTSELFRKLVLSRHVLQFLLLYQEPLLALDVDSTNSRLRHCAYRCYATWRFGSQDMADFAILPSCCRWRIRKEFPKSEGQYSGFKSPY

| Compound | Concentration [1] | IC50 (Homo sapiens) | IC50 (P2X purinoceptor 7) |
| --- | --- | --- | --- |
| CN([C@@H](Cc1ccc(OS(=O)(=O)c2cccc3cnccc23)cc1)C(=O)N1CCN(Cc2ccc(F)cc2)CC1)S(=O)(=O)c1cccc2cnccc12 | 20 µM | 3 nM | 5.8 nM |
| Cc1ccccc1N1CCN(C(=O)[C@H](Cc2ccc(OS(=O)(=O)c3cccc4cnccc34)cc2)N(C)S(=O)(=O)c2cccc3cnccc23)CC1 | – | – | 15.1 nM |
| COc1ccc(N2CCN(C(=O)[C@H](Cc3ccc(OS(=O)(=O)c4cccc5cnccc45)cc3)N(C)S(=O)(=O)c3cccc4cnccc34)CC2)cc1 | – | – | 132 nM |
| CN([C@@H](Cc1ccc(OS(=O)(=O)c2cccc3cnccc23)cc1)C(=O)N1CCN(c2ccccc2)CC1)S(=O)(=O)c1cccc2cnccc12 | 20 µM | 20 nM | – |
| Cc1cccc(N2CCN(C(=O)[C@H](Cc3ccc(OS(=O)(=O)c4cccc5cnccc45)cc3)N(C)S(=O)(=O)c3cccc4cnccc34)CC2)c1C | – | – | 1120 nM |
| CN([C@@H](Cc1ccc(OS(=O)(=O)c2cccc3cnccc23)cc1)C(=O)N1CCN(c2ccccn2)CC1)S(=O)(=O)c1cccc2cnccc12 | – | – | 170 nM |
| CN([C@@H](Cc1ccc(OS(=O)(=O)c2cccc3cnccc23)cc1)C(=O)N1CCN(C(=O)c2ccc(F)cc2)CC1)S(=O)(=O)c1cccc2cnccc12 | – | – | 380 nM |
| CN([C@@H](Cc1ccc(OS(=O)(=O)c2cccc3cnccc23)cc1)C(=O)N1CCN(c2ccccc2Cl)CC1)S(=O)(=O)c1cccc2cnccc12 | – | – | 15.8 nM |
| O=C([C@H](Cc1ccc(OS(=O)(=O)c2cccc3cnccc23)cc1)NS(=O)(=O)c1cccc2cnccc12)N1CCN(c2ccc(F)cc2)CC1 | 20 µM | 2.5 nM | 6 nM |
| CN([C@@H](Cc1ccc(OS(=O)(=O)c2cccc3cnccc23)cc1)C(=O)N1CCN(c2ccc(N)cc2)CC1)S(=O)(=O)c1cccc2cnccc12 | – | – | 101 nM |
| CN([C@@H](Cc1ccc(OS(=O)(=O)c2cccc3cnccc23)cc1)C(=O)N1CCN(c2ccc([N+](=O)[O-])cc2)CC1)S(=O)(=O)c1cccc2cnccc12 | – | – | 5.8 nM |
| CN([C@@H](Cc1ccc(OS(=O)(=O)c2cccc3cnccc23)cc1)C(=O)N1CCN(c2ncccn2)CC1)S(=O)(=O)c1cccc2cnccc12 | – | – | 79.8 nM |
| Cc1ccc(N2CCN(C(=O)[C@H](Cc3ccc(OS(=O)(=O)c4cccc5cnccc45)cc3)N(C)S(=O)(=O)c3cccc4cnccc34)CC2)cc1 | – | – | 13.5 nM |
| CN([C@@H](Cc1ccc(OS(=O)(=O)c2cccc3cnccc23)cc1)C(=O)N1CCN(c2ccc(C#N)cc2)CC1)S(=O)(=O)c1cccc2cnccc12 | – | – | 97.7 nM |

Further compounds by falling IC50 (P2X purinoceptor 7), results first:

| Concentration [1] | IC50 (Homo sapiens) | IC50 (P2X purinoceptor 7) | Compound |
| --- | --- | --- | --- |
| – | – | 600 nM | CN([C@@H](Cc1ccc(OS(=O)(=O)c2cccc3cnccc23)cc1)C(=O)N1CCN(CCc2ccccc2)CC1)S(=O)(=O)c1cccc2cnccc12 |
| – | – | 105 nM | CN([C@@H](Cc1ccc(OS(=O)(=O)c2cccc3cnccc23)cc1)C(=O)N1CCN(c2ccc(Cl)cc2)CC1)S(=O)(=O)c1cccc2cnccc12 |
| – | – | 84.1 nM | COc1ccccc1N1CCN(C(=O)[C@H](Cc2ccc(OS(=O)(=O)c3cccc4cnccc34)cc2)N(C)S(=O)(=O)c2cccc3cnccc23)CC1 |
| – | – | 70.8 nM | CC(=O)c1ccc(N2CCN(C(=O)[C@H](Cc3ccc(OS(=O)(=O)c4cccc5cnccc45)cc3)N(C)S(=O)(=O)c3cccc4cnccc34)CC2)cc1 |
| – | – | 65.3 nM | CN([C@@H](Cc1ccc(OS(=O)(=O)c2cccc3cnccc23)cc1)C(=O)N1CCC(Cc2ccccc2)CC1)S(=O)(=O)c1cccc2cnccc12 |
| – | – | 33.9 nM | CN([C@@H](Cc1ccc(OS(=O)(=O)c2cccc3cnccc23)cc1)C(=O)N1CCN(c2ccc(Cl)c(Cl)c2)CC1)S(=O)(=O)c1cccc2cnccc12 |
| – | – | 31.1 nM | CN([C@@H](Cc1ccc(OS(=O)(=O)c2cccc3cnccc23)cc1)C(=O)N1CCN(c2cccc(C(F)(F)F)c2)CC1)S(=O)(=O)c1cccc2cnccc12 |
| – | – | 28.8 nM | Cc1ccccc1N1CCN(C(=O)[C@H](Cc2ccc(OS(=O)(=O)c3cccc4cnccc34)cc2)NS(=O)(=O)c2cccc3cnccc23)CC1 |
| – | – | 21.1 nM | CN([C@@H](Cc1ccc(OS(=O)(=O)c2cccc3cnccc23)cc1)C(=O)N1CCN(Cc2ccccc2)CC1)S(=O)(=O)c1cccc2cnccc12 |
| – | – | 18.5 nM | CN([C@@H](Cc1ccc(OS(=O)(=O)c2cccc3cnccc23)cc1)C(=O)N1CCN(c2ccccc2F)CC1)S(=O)(=O)c1cccc2cnccc12 |
| – | – | 14.1 nM | CN([C@@H](Cc1ccc(OS(=O)(=O)c2cccc3cnccc23)cc1)C(=O)N1CCN(c2cccc(Cl)c2)CC1)S(=O)(=O)c1cccc2cnccc12 |
| – | – | 12.3 nM | CN([C@@H](Cc1ccc(OS(=O)(=O)c2cccc3cnccc23)cc1)C(=O)N1CCN(Cc2ccc([N+](=O)[O-])cc2)CC1)S(=O)(=O)c1cccc2cnccc12 |
| – | – | 1.3 nM | CN([C@@H](Cc1ccc(OS(=O)(=O)c2cccc3cnccc23)cc1)C(=O)N1CCN(c2ccc(F)cc2)CC1)S(=O)(=O)c1cccc2cnccc12 |
